Assay results from ChEMBL document CHEMBL1255376, “Comparative surveillance study of telavancin activity against recently collected gram-positive clinical isolates from across the United States” (2008).
Converted amounts (≈) assume the structure as drawn.

Key:
Format in all cases: functional
Staphylococcus aureus [1] = assay: Antibacterial activity against methicillin-susceptible Staphylococcus aureus clinical isolate by broth microdilution method
Method in brief: (§1)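 MICs by CLSI broth microdilution in frozen trays pre-loaded with serial dilutions of each agent. Quality-control strains run in parallel: E. faecalis ATCC 29212 and ATCC 51299, S. aureus ATCC 29213, S. pneumoniae ATCC 49619. Comparator susceptibility categories follow CLSI breakpoints. Methicillin resistance in staphylococci assigned from the oxacillin MIC.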

Streptococcus pneumoniae [2] = assay: Antibacterial activity against penicillin resistant Streptococcus pneumoniae clinical isolate by broth microdilution method; method in brief: as §1
Staphylococcus aureus [3] = assay: Antibacterial activity against vancomycin-, methicillin-resistant Staphylococcus aureus VRS2 by broth microdilution method
Method in brief: (§2)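 VISA and VRSA strains from the NARSA repository were tested separately from the surveillance isolates. MICs by CLSI broth microdilution in frozen trays with serial dilutions. Quality-control strains run in parallel. Susceptibility categories follow CLSI breakpoints, and methicillin resistance was assigned from the oxacillin MIC.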

Streptococcus pneumoniae [4] = assay: Antibacterial activity against penicillin susceptible Streptococcus pneumoniae clinical isolate by broth microdilution method; method in brief: as §1
Streptococcus pyogenes = assay: Antibacterial activity against Streptococcus pyogenes clinical isolate by broth microdilution method
Method in brief: (§3)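 MIC by CLSI broth microdilution in frozen microtiter trays holding serial dilutions of each agent, prepared from standard laboratory powders. E. faecalis ATCC 29212 and ATCC 51299, S. aureus ATCC 29213 and S. pneumoniae ATCC 49619 run in parallel as quality-control strains. Comparator susceptibility interpreted with CLSI breakpoints.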

Streptococcus mitis = assay: Antibacterial activity against Streptococcus mitis clinical isolate by broth microdilution method; method in brief: as §3
Staphylococcus capitis [5] = assay: Antibacterial activity against daptomycin-nonsusceptible Staphylococcus capitis isolate 1285355 by broth microdilution method; method in brief: as §3
Streptococcus oralis = assay: Antibacterial activity against Streptococcus oralis clinical isolate by broth microdilution method; method in brief: as §3
Staphylococcus aureus [6] = assay: Antibacterial activity against vancomycin-intermediate methicillin-resistant Staphylococcus aureus NRS17 by broth microdilution method; method in brief: as §2
Staphylococcus xylosus [7] = assay: Antibacterial activity against methicillin-susceptible coagulase-negative Staphylococcus xylosus clinical isolate by broth microdilution method; method in brief: as §1
Staphylococcus simulans [8] = assay: Antibacterial activity against methicillin-susceptible coagulase-negative Staphylococcus simulans clinical isolate by broth microdilution method; method in brief: as §1
[9] = test system: Staphylococcus saprophyticus; assay: Antibacterial activity against methicillin-resistant coagulase-negative Staphylococcus saprophyticus clinical isolate by broth microdilution method; method in brief: as §1
Enterococcus faecium [10] = assay: Antibacterial activity against vancomycin- and teichoplanin-nonsusceptible Enterococcus faecium clinical isolate by broth microdilution method; method in brief: as §1
[11] = test system: Staphylococcus epidermidis; assay: Antibacterial activity against methicillin-resistant coagulase-negative Staphylococcus epidermidis clinical isolate by broth microdilution method; method in brief: as §1
Staphylococcus xylosus [12] = assay: Antibacterial activity against methicillin-resistant coagulase-negative Staphylococcus xylosus clinical isolate by broth microdilution method; method in brief: as §1
Staphylococcus aureus [13] = assay: Antibacterial activity against vancomycin-, methicillin-resistant Staphylococcus aureus VRS3 by broth microdilution method; method in brief: as §2
Staphylococcus [14] = assay: Antibacterial activity against methicillin-susceptible coagulase-negative unspeciated Staphylococcus clinical isolate by broth microdilution method; method in brief: as §1
Streptococcus pneumoniae [15] = assay: Antibacterial activity against penicillin intermediate Streptococcus pneumoniae clinical isolate by broth microdilution method; method in brief: as §1
Enterococcus faecalis [16] = assay: Antibacterial activity against vancomycin-resistant and teichoplanin-susceptible Enterococcus faecalis clinical isolate by broth microdilution method; method in brief: as §1
[17] = test system: Staphylococcus haemolyticus; assay: Antibacterial activity against methicillin-susceptible coagulase-negative Staphylococcus haemolyticus clinical isolate by broth microdilution method; method in brief: as §1
Staphylococcus simulans [18] = assay: Antibacterial activity against methicillin-resistant coagulase-negative Staphylococcus simulans clinical isolate by broth microdilution method; method in brief: as §1
Staphylococcus [19] = assay: Antibacterial activity against daptomycin-nonsusceptible coagulase-negative Staphylococcus isolate 1285835 by broth microdilution method; method in brief: as §3
Enterococcus faecalis [20] = assay: Antibacterial activity against vancomycin- and teichoplanin-nonsusceptible Enterococcus faecalis clinical isolate by broth microdilution method; method in brief: as §1
Staphylococcus warneri [21] = assay: Antibacterial activity against methicillin-susceptible coagulase-negative Staphylococcus warneri clinical isolate by broth microdilution method; method in brief: as §1
Staphylococcus aureus [22] = assay: Antibacterial activity against methicillin-resistant Staphylococcus aureus clinical isolate by broth microdilution method; method in brief: as §1
[23] = test system: Staphylococcus saprophyticus; assay: Antibacterial activity against methicillin-susceptible coagulase-negative Staphylococcus saprophyticus clinical isolate by broth microdilution method; method in brief: as §1
Staphylococcus cohnii [24] = assay: Antibacterial activity against methicillin-susceptible coagulase-negative Staphylococcus cohnii clinical isolate by broth microdilution method; method in brief: as §1
Staphylococcus cohnii [25] = assay: Antibacterial activity against methicillin-resistant coagulase-negative Staphylococcus cohnii clinical isolate by broth microdilution method; method in brief: as §1
[26] = Antibacterial activity against Streptococcus sp. Group G clinical isolate by broth microdilution method; method in brief: as §3
Streptococcus sp. = assay: Antibacterial activity against Streptococcus sp. Group F clinical isolate by broth microdilution method
Method in brief: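 MIC by CLSI broth microdilution in frozen microtiter trays holding serial dilutions of each agent, prepared from standard laboratory powders. Comparator susceptibility interpreted with CLSI breakpoints.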

Enterococcus faecium [27] = assay: Antibacterial activity against vancomycin-susceptible Enterococcus faecium clinical isolate by broth microdilution method; method in brief: as §3
Staphylococcus capitis [28] = assay: Antibacterial activity against methicillin-resistant coagulase-negative Staphylococcus capitis clinical isolate by broth microdilution method; method in brief: as §1
Staphylococcus hominis [29] = assay: Antibacterial activity against methicillin-susceptible coagulase-negative Staphylococcus hominis clinical isolate by broth microdilution method; method in brief: as §1
Staphylococcus hominis [30] = assay: Antibacterial activity against methicillin-resistant coagulase-negative Staphylococcus hominis clinical isolate by broth microdilution method; method in brief: as §1
Streptococcus sanguinis = assay: Antibacterial activity against Streptococcus sanguinis clinical isolate by broth microdilution method; method in brief: as §3
Mammaliicoccus sciuri = assay: Antibacterial activity against methicillin-resistant coagulase-negative Staphylococcus sciuri clinical isolate by broth microdilution method; method in brief: as §1
Enterococcus faecium [31] = assay: Antibacterial activity against vancomycin-resistant and teichoplanin-susceptible Enterococcus faecium clinical isolate by broth microdilution method; method in brief: as §1
Staphylococcus warneri [32] = assay: Antibacterial activity against methicillin-resistant coagulase-negative Staphylococcus warneri clinical isolate by broth microdilution method; method in brief: as §1

For `CCCCCCCCCCNCCN[C@@]1(C)C[C@H](O[C@H]2[C@H](Oc3c4cc5cc3Oc3ccc(cc3Cl)[C@@H](O)[C@@H](NC(=O)[C@@H](CC(C)C)NC)C(=O)N[C@@H](CC(N)=O)C(=O)N[C@H]5C(=O)N[C@H]3C(=O)N[C@H](C(=O)N[C@H](C(=O)O)c5cc(O)c(CNCP(=O)(O)O)c(O)c5-c5cc3ccc5O)[C@H](O)c3ccc(c(Cl)c3)O4)O[C@H](CO)[C@@H](O)[C@@H]2O)O[C@@H](C)[C@H]1O` [TELAVANCIN], the MIC50 (Staphylococcus aureus [1]) was 0.25 µg/mL (≈ 0.142 µM), the MIC90 (Staphylococcus aureus [1]) was 0.5 µg/mL (≈ 0.285 µM) and the MIC50 (Streptococcus pneumoniae [2]) was 0.015 µg/mL (≈ 0.00854 µM). For the same molecule, the MIC90 (Streptococcus pneumoniae [2]) was 0.015 µg/mL (≈ 0.00854 µM), the MIC (Staphylococcus aureus [3]) was 1 µg/mL (≈ 0.57 µM) and the MIC50 (Streptococcus pneumoniae [4]) was 0.015 µg/mL (≈ 0.00854 µM). For the same molecule, the MIC90 (Streptococcus pneumoniae [4]) was 0.03 µg/mL (≈ 0.0171 µM), the MIC50 (Streptococcus pyogenes) was 0.03 µg/mL (≈ 0.0171 µM) and the MIC90 (Streptococcus pyogenes) was 0.06 µg/mL (≈ 0.0342 µM). The MIC50 (Streptococcus mitis) was 0.03 µg/mL (≈ 0.0171 µM), the MIC90 (Streptococcus mitis) was 0.12 µg/mL (≈ 0.0684 µM) and the MIC (Staphylococcus capitis [5]) was 1 µg/mL (≈ 0.57 µM). It also gave an MIC50 (Streptococcus oralis) of 0.03 µg/mL (≈ 0.0171 µM), an MIC90 (Streptococcus oralis) of 0.12 µg/mL (≈ 0.0684 µM) and an MIC (Staphylococcus aureus [6]) of 1 µg/mL (≈ 0.57 µM). For the same molecule, the MIC50 (Staphylococcus xylosus [7]) was 0.25 µg/mL (≈ 0.142 µM), the MIC90 (Staphylococcus xylosus [7]) was 0.5 µg/mL (≈ 0.285 µM) and the MIC50 (Staphylococcus simulans [8]) was 0.25 µg/mL (≈ 0.142 µM). It also gave an MIC90 (Staphylococcus simulans [8]) of 0.5 µg/mL (≈ 0.285 µM), an MIC50 [9] of 0.25 µg/mL (≈ 0.142 µM) and an MIC90 [9] of 0.5 µg/mL (≈ 0.285 µM). The MIC50 (Enterococcus faecium [10]) was 4 µg/mL (≈ 2.28 µM), the MIC90 (Enterococcus faecium [10]) was 8 µg/mL (≈ 4.56 µM) and the MIC50 [11] was 0.25 µg/mL (≈ 0.142 µM). For the same molecule, the MIC90 [11] was 0.5 µg/mL (≈ 0.285 µM), the MIC50 (Staphylococcus xylosus [12]) was 0.25 µg/mL (≈ 0.142 µM) and the MIC90 (Staphylococcus xylosus [12]) was 0.5 µg/mL (≈ 0.285 µM). It also gave an MIC (Staphylococcus aureus [13]) of 4 µg/mL (≈ 2.28 µM), an MIC50 (Staphylococcus [14]) of 0.25 µg/mL (≈ 0.142 µM) and an MIC90 (Staphylococcus [14]) of 0.5 µg/mL (≈ 0.285 µM). It also gave an MIC50 (Streptococcus pneumoniae [15]) of 0.015 µg/mL (≈ 0.00854 µM), an MIC90 (Streptococcus pneumoniae [15]) of 0.015 µg/mL (≈ 0.00854 µM) and an MIC (Enterococcus faecalis [16]) of 0.25 µg/mL (≈ 0.142 µM). For the same molecule, the MIC50 [17] was 0.25 µg/mL (≈ 0.142 µM), the MIC90 [17] was 0.5 µg/mL (≈ 0.285 µM) and the MIC50 (Staphylococcus simulans [18]) was 0.25 µg/mL (≈ 0.142 µM). For the same molecule, the MIC90 (Staphylococcus simulans [18]) was 0.5 µg/mL (≈ 0.285 µM), the MIC (Staphylococcus [19]) was 0.5 µg/mL (≈ 0.285 µM) and the MIC50 (Enterococcus faecalis [20]) was 8 µg/mL (≈ 4.56 µM). For the same molecule, the MIC90 (Enterococcus faecalis [20]) was 16 µg/mL (≈ 9.11 µM), the MIC50 (Staphylococcus warneri [21]) was 0.25 µg/mL (≈ 0.142 µM) and the MIC90 (Staphylococcus warneri [21]) was 0.5 µg/mL (≈ 0.285 µM). For the same molecule, the MIC50 (Staphylococcus aureus [22]) was 0.25 µg/mL (≈ 0.142 µM), the MIC90 (Staphylococcus aureus [22]) was 0.25 µg/mL (≈ 0.142 µM) and the MIC50 [23] was 0.25 µg/mL (≈ 0.142 µM). The MIC90 [23] was 0.5 µg/mL (≈ 0.285 µM), the MIC50 (Staphylococcus cohnii [24]) was 0.25 µg/mL (≈ 0.142 µM) and the MIC90 (Staphylococcus cohnii [24]) was 0.5 µg/mL (≈ 0.285 µM). For the same molecule, the MIC50 (Staphylococcus cohnii [25]) was 0.25 µg/mL (≈ 0.142 µM), the MIC90 (Staphylococcus cohnii [25]) was 0.5 µg/mL (≈ 0.285 µM) and the MIC [26] was 0.03 µg/mL (≈ 0.0171 µM). For the same molecule, the MIC50 [26] was 0.03 µg/mL (≈ 0.0171 µM), the MIC90 [26] was 0.06 µg/mL (≈ 0.0342 µM) and the MIC (Streptococcus sp.) was 0.03 µg/mL (≈ 0.0171 µM). For the same molecule, the MIC50 (Streptococcus sp.) was 0.03 µg/mL (≈ 0.0171 µM), the MIC90 (Streptococcus sp.) was 0.06 µg/mL (≈ 0.0342 µM) and the MIC50 (Enterococcus faecium [27]) was 0.12 µg/mL (≈ 0.0684 µM). For the same molecule, the MIC90 (Enterococcus faecium [27]) was 0.25 µg/mL (≈ 0.142 µM), the MIC50 (Staphylococcus capitis [28]) was 0.25 µg/mL (≈ 0.142 µM) and the MIC90 (Staphylococcus capitis [28]) was 0.5 µg/mL (≈ 0.285 µM). The MIC50 (Staphylococcus hominis [29]) was 0.25 µg/mL (≈ 0.142 µM), the MIC90 (Staphylococcus hominis [29]) was 0.5 µg/mL (≈ 0.285 µM) and the MIC50 (Staphylococcus hominis [30]) was 0.25 µg/mL (≈ 0.142 µM). The MIC90 (Staphylococcus hominis [30]) was 0.5 µg/mL (≈ 0.285 µM), the MIC50 (Streptococcus sanguinis) was 0.03 µg/mL (≈ 0.0171 µM) and the MIC90 (Streptococcus sanguinis) was 0.12 µg/mL (≈ 0.0684 µM). The MIC50 (Mammaliicoccus sciuri) was 0.25 µg/mL (≈ 0.142 µM), the MIC90 (Mammaliicoccus sciuri) was 0.5 µg/mL (≈ 0.285 µM) and the MIC50 (Enterococcus faecium [31]) was 0.25 µg/mL (≈ 0.142 µM). It also gave an MIC90 (Enterococcus faecium [31]) of 2 µg/mL (≈ 1.14 µM), an MIC50 (Staphylococcus warneri [32]) of 0.25 µg/mL (≈ 0.142 µM) and an MIC90 (Staphylococcus warneri [32]) of 0.5 µg/mL (≈ 0.285 µM).
